{"data": "Experimental data of several laboratories", "target": "Serine/threonine-protein kinase DCLK1 (DCLK1, Homo sapiens, UniProt O15075)", "Sequence (O15075 1-740, as in one of the studies)": "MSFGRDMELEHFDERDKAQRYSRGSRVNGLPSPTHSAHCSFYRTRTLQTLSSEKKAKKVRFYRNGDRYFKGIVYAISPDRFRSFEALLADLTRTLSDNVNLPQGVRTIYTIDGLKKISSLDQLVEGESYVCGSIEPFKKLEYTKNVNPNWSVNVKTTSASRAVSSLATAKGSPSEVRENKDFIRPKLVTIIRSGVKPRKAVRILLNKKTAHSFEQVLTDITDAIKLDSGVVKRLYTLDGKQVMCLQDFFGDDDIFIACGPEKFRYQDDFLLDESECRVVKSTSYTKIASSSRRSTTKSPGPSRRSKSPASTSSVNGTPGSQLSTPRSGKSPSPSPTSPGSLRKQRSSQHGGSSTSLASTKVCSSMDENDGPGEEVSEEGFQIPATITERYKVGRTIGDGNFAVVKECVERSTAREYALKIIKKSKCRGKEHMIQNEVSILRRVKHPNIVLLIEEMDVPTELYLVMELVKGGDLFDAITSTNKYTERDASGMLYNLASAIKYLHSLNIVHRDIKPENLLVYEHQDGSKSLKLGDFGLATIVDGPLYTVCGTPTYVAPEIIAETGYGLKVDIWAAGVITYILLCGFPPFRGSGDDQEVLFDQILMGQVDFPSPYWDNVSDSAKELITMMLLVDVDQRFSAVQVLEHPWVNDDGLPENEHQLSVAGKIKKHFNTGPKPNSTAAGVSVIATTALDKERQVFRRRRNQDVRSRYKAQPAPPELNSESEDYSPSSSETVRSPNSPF", "note": "Protocols differ between the studies behind these lines."}
{"SMILES": "C1=C/COCc2cc(ccc2OCCN2CCCC2)Nc2nccc(n2)-c2cccc(c2)COC/1", "effect on": "cell-free assay", "concentration": "0.1 µM", "quantity": "remaining signal", "value": "100%"}
{"SMILES": "C[C@H]1CC[C@H](n2c3cnccc3c3cnc(Nc4ccc5c(n4)CCN(C(=O)CO)C5)nc32)CC1", "effect on": "cell-free assay", "concentration": "1 µM", "quantity": "remaining signal", "value": "75%"}
{"SMILES": "CC(C)S(=O)(=O)c1ccc2nccc(Nc3ccc4sc(C5CCCC5)nc4c3)c2c1", "effect on": "enzyme activity", "action": "inhibitor", "concentration": "1 µM", "quantity": "activity vs control", "value": "102%"}
{"SMILES": "COc1ccc2oc(-c3ccc4nc(N)oc4c3)c/c(=N\\c3ccccc3NC(=O)CCN)c2c1", "effect on": "binding", "concentration": "1 µM", "quantity": "remaining binding", "value": "96%"}
{"SMILES": "CC#CC(=O)N1CCC[C@H]1c1nc(-c2ccc(C(=O)Nc3ccccn3)cc2)c2c(N)nccn12", "effect on": "enzyme activity", "action": "inhibitor", "concentration": "1 µM", "quantity": "inhibition", "value": "15%"}
{"SMILES": "CN1CCN(C(=O)c2ccc(NC(=O)Nc3ccc(N(C)c4ccnc(Nc5ccc(CS(C)(=O)=O)cc5)n4)cc3)cc2)CC1", "effect on": "binding", "technique": "competition with immobilised ligand", "concentration": "1 µM", "quantity": "remaining binding", "value": "97%"}
{"SMILES": "N#Cc1ccc(NC(=O)Nc2ccccc2)cc1", "effect on": "cell-free assay", "technique": "competition with immobilised ligand", "concentration": "25 µM", "quantity": "remaining binding", "value": "91%"}
{"SMILES": "C=CC(=O)N1CCC([C@@H]2CCNc3c(C(N)=O)c(-c4ccc(Oc5ccccc5)cc4)nn32)CC1", "effect on": "enzyme activity", "action": "inhibitor", "concentration": "1 µM", "quantity": "inhibition", "value": "41%"}
{"SMILES": "CCCCC(=O)Nc1ccc(-c2ccc3ncn(CCC)c(=O)c3c2)cn1", "effect on": "binding", "technique": "competition with immobilised ligand", "concentration": "0.5 µM", "quantity": "remaining binding", "value": "68%"}
